Marks after values point to notes of the source that are not given here.
What was measured:
Xanthones in serum = format: in vivo, Balb/c nu/nu mice; conditions: for Identified in serum by HPLC-MS: mice fed diet with α-MG, not detected by HPLC-DAD
[1] = Xanthones in tumor tissue; format: in vivo, Balb/c nu/nu mice; conditions: for Tumor at 2 weeks, Free / Tumor at 4 weeks, Free / Tumor at 2 weeks, Conjugates / Tumor at 4 weeks, Conjugates: tumor tissue, diet 901 mg/kg xanthones; for Tumor at 2 weeks, Free / Tumor at 2 weeks, Conjugates: 2 weeks after injection of HT-29 cells; for Tumor at 4 weeks, Free / Tumor at 4 weeks, Conjugates: 4 weeks after injection of HT-29 cells; for Tumor at 2 weeks, Conjugates / Tumor at 4 weeks, Conjugates: nd = not detected; for Share of total xanthones in tumors: tentatively identified
HT-29 cells = experiment: HT-29 colon cell xenograft growth in mice fed diet with α-MG; format: in vivo, Balb/c nu/nu mice; conditions: diet 900 mg α-MG/kg
BcL-2 [2] = experiment: BcL-2 in tumor tissue homogenates by ELISA; format: in vivo, Balb/c nu/nu mice; conditions: mice fed diet with α-MG; 4 weeks after injection of cells; control diet 17.2 ±0.8
β-catenin [3] = experiment: β-catenin in tumor tissue homogenates by ELISA; format: in vivo, Balb/c nu/nu mice; conditions: mice fed diet with α-MG; 4 weeks after injection of cells; control diet 19.1 ± 1.9
[4] = Food intake and body weight of mice fed diet with α-MG; format: in vivo, Balb/c nu/nu mice; conditions: 845 mg/kg α-MG (901 mg total xanthones/kg) in the diet
Method in brief: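 Female athymic Balb/c nu/nu mice arrived at 4 weeks of age and were acclimated 4 days on AIN-93G diet. They were randomized (n = 24/group) to γ-irradiated AIN-93G without or with a nominal 900 mg/kg test compound, given ad libitum; actual diet content was determined by extraction. Food intake, appearance/behaviour and body weight were checked after 3 and 7 days. Groups were compared by one-way ANOVA with Dunnett's post-test.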

BcL-2 [5] = experiment: BcL-2 content in HT-29 cells by ELISA; format: cell-based, human; conditions: 24 h
Method in brief: (§1)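 HT-29 cells were seeded at 2 × 10⁵ cells/well in 6-well dishes. At 70% confluence, monolayers got basal McCoy's medium without or with test compound (6 and 12 µmol/L) for 24 h at 37°C. Cells were washed twice with ice-cold PBS and pelleted (800 × g, 4°C, 10 min), then lysed in ice-cold lysis buffer. Protein was measured with a commercial ELISA kit. Data are means ± SD versus control, compared by Welch's unpaired t-test.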

β-catenin [6] = experiment: β-catenin content in HT-29 cells by ELISA; format: cell-based, human; conditions: 24 h
Method in brief: as §1

[7] = human subjects after mangosteen juice blend containing 94 mg/mL α-MG; cited from earlier work
[8] = rats, gastric administration of 20 mg/kg in water containing 2% ethanol plus 2% Tween-80; cited from earlier work
Xanthones in liver = format: in vivo, Balb/c nu/nu mice; conditions: control- and tumor-bearing mice; tentatively identified
[9] = 2 weeks after injection of HT-29 cells
[10] = 4 weeks after injection of HT-29 cells
[11] = 6 µmol/L, preconfluent HT-29 cells

With `COc1c(O)cc2oc3cc4c(c(O)c3c(=O)c2c1CC=C(C)C)C=CC(C)(C)O4` [9-Hydroxycalabaxanthone] the “Identified in serum by HPLC-MS” value (Xanthones in serum) was “Low concentrations”, the “Tumor at 2 weeks, Free” value [1] was 0.22 ± 0.09 ^a) µg/g and the “Tumor at 4 weeks, Free” value [1] was 0.32 ± 0.11 ^a) µg/g.
With `COc1c(O)cc2oc3cc(O)c(CC=C(C)C)c(O)c3c(=O)c2c1CC=C(C)C` [α-MG, α-mangostin] the “Tumor mass less than control diet” value (HT-29 cells; [9]) was 27%, the “Tumor volume less than in mice fed the diet without α-MG” value (HT-29 cells; [9]) was 41% and the “Tumor mass less than control diet” value (HT-29 cells; [10]) was 41%. The “Tumor volume less than in mice fed the diet without α-MG” value (HT-29 cells; [10]) was 36%, the “BcL-2 concentration in tumors” value (BcL-2 [2]) was 3.9 ± 0.5 pg/mg protein and the “β-catenin concentration in tumors” value (β-catenin [3]) was 11.2 ± 0.7 pg/mg protein. The Body weight [4] was “not significantly altered”, the Food intake [4] was “not significantly altered” and the “Concentration of conjugated α-MG in serum” value (Xanthones in serum; mice with tumors for 2 weeks) was 1.0 ± 0.1 µg/mL. For the same molecule, the “α-MG in serum, without enzyme treatment (free)” value (Xanthones in serum; nontumor-bearing and tumor-bearing mice fed diet with α-MG for 5 weeks) was 15 ± 1 ng/mL, the “Concentration of total α-MG in serum” value (Xanthones in serum; nontumor-bearing mice, 4 weeks, glucuronidase/sulfatase treated) was 1.9 ± 0.3 µg/mL and the “Share of tumor α-MG that is conjugated” value ([1]; 2 weeks postinjection) was 60%. For the same molecule, the “Free and conjugated α-MG concentration in tumor tissue” value ([1]; 4 weeks postinjection) was 3.6 ± 0.1, the “Share of tumor α-MG that is conjugated” value ([1]; 4 weeks postinjection) was 52% and the “Tumor at 2 weeks, Free” value [1] was 0.51 ± 0.02 ^b) µg/g. For the same molecule, the “Tumor at 2 weeks, Conjugates” value [1] was 0.76 ± 0.03 ^c) µg/g, the “Tumor at 4 weeks, Free” value [1] was 1.71 ± 0.06 ^a) µg/g and the “Tumor at 4 weeks, Conjugates” value [1] was 1.87 ± 0.06 ^a) µg/g. For the same molecule, the “Decrease of BcL-2 vs vehicle only” value (BcL-2 [5]; [11]) was 27 ± 3%, the “Cellular content of BcL-2 less than control cultures” value (BcL-2 [5]; 12 µmol/L, HT-29 cells) was 44 ± 4% and the “Decrease of β-catenin vs vehicle only” value (β-catenin [6]; [11]) was 24 ± 2%. The “Cellular content of β-catenin less than control cultures” value (β-catenin [6]; 12 µmol/L, HT-29 cells) was 39 ± 3%, the “Cmax of free α-MG in plasma” value [7] was 3.1 µM and the Absorption [8] was “extremely low”.
In the case of `COc1cc2oc3cc(O)c(OC)c(CC=C(C)C)c3c(=O)c2c(O)c1CC=C(C)C` [β-MG, β-mangostin], the “Identified in serum by HPLC-MS” value (Xanthones in serum) is reported as “Low concentrations”, the “Share of total xanthones in tumors” value ([1]; 2 weeks after injection) is reported as 41% and the “Phase II conjugates as share of tumor β-MG” value ([1]; 4 weeks) is reported as 40%. For the same molecule, the “Share of total xanthones in tumors” value ([1]; 4 weeks after injection) was 45%, the “Tumor at 2 weeks, Free” value [1] was 1.54 ± 0.16 ^b) µg/g and the “Tumor at 2 weeks, Conjugates” value [1] was “not detected”. For the same molecule, the “Tumor at 4 weeks, Free” value [1] was 2.68 ± 0.17 ^a) µg/g, the “Tumor at 4 weeks, Conjugates” value [1] was 1.83 ± 0.17 ^b) µg/g and the “Share of the total xanthones in the liver” value (Xanthones in liver) was “approx. 85%”.

Source: PMC3886125 (Molecular nutrition & food research, 2012)
